In ChEMBL document CHEMBL1139252, “Inhibition of purple acid phosphatase with alpha-alkoxynaphthylmethylphosphonic acids” (Bioorg Med Chem Lett, 2009) one finds IC50 data, which are given here for 6 molecules.

The target of experiment [1] is T1, Fe(3+)-Zn(2+) purple acid phosphatase (Phaseolus vulgaris, UniProt P80366).
T1 sequence (P80366 whole entry): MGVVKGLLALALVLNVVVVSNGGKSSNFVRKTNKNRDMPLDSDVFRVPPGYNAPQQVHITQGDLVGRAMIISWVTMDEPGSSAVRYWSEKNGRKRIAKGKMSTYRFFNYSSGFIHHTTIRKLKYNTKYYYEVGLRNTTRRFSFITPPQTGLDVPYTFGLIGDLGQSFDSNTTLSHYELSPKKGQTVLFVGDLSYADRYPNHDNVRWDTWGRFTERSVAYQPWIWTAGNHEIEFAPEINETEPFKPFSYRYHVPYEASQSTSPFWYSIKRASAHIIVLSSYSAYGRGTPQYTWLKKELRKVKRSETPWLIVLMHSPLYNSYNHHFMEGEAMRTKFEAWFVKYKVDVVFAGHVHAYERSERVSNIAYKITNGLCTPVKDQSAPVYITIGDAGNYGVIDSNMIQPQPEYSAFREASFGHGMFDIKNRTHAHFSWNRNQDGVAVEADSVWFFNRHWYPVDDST
The experiment in a line: Inhibition of red kidney bean PAP at pH 6.2. Put shortly: (§1)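 Each enzyme was run at its own pH optimum: red kidney bean PAP at pH 6.2 and pig PAP at pH 4.9. IC50 values were determined experimentally. Separate inhibition constants were derived for binding to the free enzyme and to the enzyme–substrate complex.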

The nature of experiment [2]: Inhibition of human PAP.
Experiment [3] in a line: Inhibition of pig PAP at pH 4.9. More on the design: species or system Sus scrofa. In short, it runs like this:
as §1

Where only a bound is given, the exact number is not on record here.

As for `O=P(O)(O)C(O)c1cccc2ccccc12` (stereo not given), the IC50 in experiment [1] was 5000 µM.

Turning to `O=P(O)(O)Cc1cccc2ccccc12`, the IC50 in experiment [2] was 30 µM; in experiment [1], greater than 7000 µM.

Consider `CCCCCCOC(c1cccc2ccccc12)P(=O)(O)O` (racemic), for which the IC50 in experiment [3] was determined as 430 µM; in experiment [1] it was 1000 µM.

Take `CCCCCCCCCCOC(c1cccc2ccccc12)P(=O)(O)O` (racemic): the IC50 in experiment [3] was found to be 20 µM; in experiment [1], 8 µM.

For the molecule `CCCCCCCCOC(c1cccc2ccccc12)P(=O)(O)O` (racemic), the IC50 was determined as 30 µM in experiment [3] and 100 µM in experiment [1].

Molecule `O=C(c1ccccc1)C(C(=O)c1ccccc1)(c1cccc2ccccc12)P(=O)(O)O` returned an IC50 in experiment [2] of 1.4 µM.
